{"source": "ChEMBL document CHEMBL4513216", "about": "“Probing the Open Global Health Chemical Diversity Library for Multistage-Active Starting Points for Next-Generation Antimalarials” (ACS Infect Dis, 2020)", "assay": "Toxicity liver stage against HepG2, at 10uM", "type": "cell-based", "set-up": "test concentration 10 uM, cell line HepG2-A16-CD81EGFP", "details": "human, HepG2-A16-CD81EGFP cells; read-out: INHIBITION", "outline": "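Uninfected HepG2-A16-CD81EGFP cells, 3 × 10^3 per well, 1536-well, plated on prespotted compound at 10 μM final, parasite-free screening media added to match infected plates; puromycin 10 μM positive, DMSO 0.5% negative; run in parallel with 48 h PbLuc assay at 37 °C, 5% CO2; viability by CellTiter-Glo luminescence, normalized to controls.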"}
{"compound": "CNC(=O)CN(C)c1cncc(OCc2ccccc2)n1", "values": [{"measurement": "cytotoxicity at 10 µM", "value": 1.15, "unit": "%"}]}
{"compound": "c1ccn2c(SCC3CN=C(N4CCOCC4)S3)ncc2c1", "note": "(stereo unspecified)", "values": [{"measurement": "cytotoxicity at 10 µM", "value": 11.8, "unit": "%"}]}
{"compound": "O=C1CC(N(C(=O)COc2ccc(F)cc2F)C2CC2)C(=O)N1", "note": "(stereo unspecified)", "values": [{"measurement": "cytotoxicity at 10 µM", "value": -3.59, "unit": "%"}]}
{"compound": "O=C(c1cncc(Br)c1)N1CCCc2c(F)cc(F)cc21", "values": [{"measurement": "cytotoxicity at 10 µM", "value": 2.81, "unit": "%"}]}
{"compound": "O=C(CN(Cc1ccco1)C1CC1)Nc1ccc(Br)cn1", "values": [{"measurement": "cytotoxicity at 10 µM", "value": -2.65, "unit": "%"}]}
{"compound": "Cc1cc(C)cc(C(=O)N2CCCN(CC(N)=O)CC2)c1", "values": [{"measurement": "cytotoxicity at 10 µM", "value": -5.65, "unit": "%"}]}
{"compound": "Cc1cnn(CC(C)NCCc2cccs2)c1", "note": "(stereo unspecified)", "values": [{"measurement": "cytotoxicity at 10 µM", "value": -1.52, "unit": "%"}]}
{"compound": "CN(C(=O)Cn1nc(-c2ccc(F)cc2)oc1=O)C1CCS(=O)(=O)C1", "note": "(stereo unspecified)", "values": [{"measurement": "cytotoxicity at 10 µM", "value": 10.7, "unit": "%"}]}
{"compound": "CC(C)OCCOCc1cccc(NC(=O)NCc2ccccn2)c1", "values": [{"measurement": "cytotoxicity at 10 µM", "value": -2.35, "unit": "%"}]}
{"compound": "COc1ccc(-c2nc(CN3CC(n4nc(C)cc4C)C3)no2)cc1", "values": [{"measurement": "cytotoxicity at 10 µM", "value": -3.88, "unit": "%"}]}
{"compound": "CCN(CC)c1ccc(NS(=O)(=O)c2cnn(C)c2)cn1", "values": [{"measurement": "cytotoxicity at 10 µM", "value": -7.12, "unit": "%"}]}
{"compound": "CN(C)Cc1nnc2n1CCN(Cc1ccccn1)CC2", "values": [{"measurement": "cytotoxicity at 10 µM", "value": 2.05, "unit": "%"}]}
{"compound": "Cc1nccc([C@@H]2C[C@@H]3CCN(Cc4ccco4)C[C@H]3O2)n1", "values": [{"measurement": "cytotoxicity at 10 µM", "value": -2.61, "unit": "%"}]}
{"compound": "COc1ccccc1CN(Cc1cccnc1)Cc1nccs1", "values": [{"measurement": "cytotoxicity at 10 µM", "value": -1.53, "unit": "%"}]}
{"compound": "Cc1noc(C)c1CCCNc1cnccn1", "values": [{"measurement": "cytotoxicity at 10 µM", "value": 10.2, "unit": "%"}]}
{"compound": "CCn1ncnc1C(C)NC(=O)CC1CCN(C(C)C)CC1", "note": "(stereo unspecified)", "values": [{"measurement": "cytotoxicity at 10 µM", "value": -133, "unit": "%"}]}
{"compound": "O=C1CC(NCc2ccc(OC(F)F)cc2)CN1Cc1cccc(F)c1", "note": "(stereo unspecified)", "values": [{"measurement": "cytotoxicity at 10 µM", "value": -5.29, "unit": "%"}]}
{"compound": "CCCn1ccnc1CN1CCCC(CC)(CO)C1", "note": "(stereo unspecified)", "values": [{"measurement": "cytotoxicity at 10 µM", "value": 3.44, "unit": "%"}]}
{"compound": "COCCN(C)C[C@@H]1CN(C(=O)c2ccc(OC)c(F)c2)C[C@@H]1CO", "values": [{"measurement": "cytotoxicity at 10 µM", "value": 2.87, "unit": "%"}]}
{"compound": "CCCn1ccnc1CN1CCCC(O)(CN(C)C)CC1", "note": "(stereo unspecified)", "values": [{"measurement": "cytotoxicity at 10 µM", "value": 1.33, "unit": "%"}]}
{"compound": "c1cc(-c2cn[nH]c2)ncc1CN1CCCCC1", "values": [{"measurement": "cytotoxicity at 10 µM", "value": -1.35, "unit": "%"}]}
{"compound": "OCCc1ncnn1Cc1cccc(Cl)c1", "values": [{"measurement": "cytotoxicity at 10 µM", "value": 18.2, "unit": "%"}]}
{"compound": "Cc1ccc2c(c1)OC(C)(C)CC2NC(=O)C1CCN(S(C)(=O)=O)CC1", "note": "(stereo unspecified)", "values": [{"measurement": "cytotoxicity at 10 µM", "value": 1.93, "unit": "%"}]}
{"compound": "CC(O)c1cccc(N2CCC3(CC2)Nc2ccccc2NC3=O)n1", "note": "(stereo unspecified)", "values": [{"measurement": "cytotoxicity at 10 µM", "value": -10.6, "unit": "%"}]}
{"compound": "COc1cccc(F)c1C(=O)N1C[C@@H](CN(C)CCO)[C@@H](CO)C1", "values": [{"measurement": "cytotoxicity at 10 µM", "value": -5.88, "unit": "%"}]}
{"compound": "O=S1(=O)C[C@@H]2[C@H](C1)N(Cc1ncc[nH]1)CCN2CC1CC1", "values": [{"measurement": "cytotoxicity at 10 µM", "value": -7.18, "unit": "%"}]}
{"compound": "CCn1nc(C)c(CNC(=O)c2cn(CC3CCCO3)nn2)c1C", "note": "(stereo unspecified)", "values": [{"measurement": "cytotoxicity at 10 µM", "value": -2.34, "unit": "%"}]}
{"compound": "Cc1noc(C)c1C(=O)N(C)Cc1nc(-c2ccccn2)no1", "values": [{"measurement": "cytotoxicity at 10 µM", "value": -6.23, "unit": "%"}]}
{"compound": "CCCS(=O)(=O)N1CCN(c2cc(-n3nc(C)cc3C)nc(C)n2)CC1", "values": [{"measurement": "cytotoxicity at 10 µM", "value": -13.7, "unit": "%"}]}
{"compound": "CN(Cc1cccc(OC(F)F)c1)Cc1nc2c(cnn2C)c(=O)[nH]1", "values": [{"measurement": "cytotoxicity at 10 µM", "value": -0.438, "unit": "%"}]}
{"compound": "Cc1noc(Cl)c1CCC(=O)N1CCN(c2cnccn2)CC1", "values": [{"measurement": "cytotoxicity at 10 µM", "value": -3.5, "unit": "%"}]}
{"compound": "CC1CCCCN1CCNC(=O)c1scnc1Cl", "note": "(stereo unspecified)", "values": [{"measurement": "cytotoxicity at 10 µM", "value": -6.27, "unit": "%"}]}
{"compound": "CC(=O)Nc1nc(C(=O)N2CCCC(n3ccnc3C)C2)cs1", "note": "(stereo unspecified)", "values": [{"measurement": "cytotoxicity at 10 µM", "value": -9.78, "unit": "%"}]}
{"compound": "Cc1ncc(C(=O)NCCNC(=O)c2ccccc2)s1", "values": [{"measurement": "cytotoxicity at 10 µM", "value": -3.67, "unit": "%"}]}
{"compound": "COc1ccc(C(C)N(C)Cc2nc3c(cnn3C)c(=O)[nH]2)cc1", "note": "(stereo unspecified)", "values": [{"measurement": "cytotoxicity at 10 µM", "value": -7.42, "unit": "%"}]}
{"compound": "c1csc(-c2noc(CNC3CCc4ncnn4C3)n2)c1", "note": "(stereo unspecified)", "values": [{"measurement": "cytotoxicity at 10 µM", "value": -9.3, "unit": "%"}]}
{"compound": "O=C(c1cc2c(s1)CCCC2)N1CCCC1Cn1cccn1", "note": "(stereo unspecified)", "values": [{"measurement": "cytotoxicity at 10 µM", "value": -11.9, "unit": "%"}]}
{"compound": "Cc1cc(C(=O)O)cc(S(=O)(=O)Nc2ccc3c(c2)OCCO3)c1C", "values": [{"measurement": "cytotoxicity at 10 µM", "value": -3.95, "unit": "%"}]}
{"compound": "Cc1ccc(N2CCCC(NCc3cnc(C)s3)C2)nn1", "note": "(stereo unspecified)", "values": [{"measurement": "cytotoxicity at 10 µM", "value": -0.755, "unit": "%"}]}
{"compound": "COc1c(CNC2CCN(C(=O)C3CC3)CC2)c(C(C)C)nn1C", "values": [{"measurement": "cytotoxicity at 10 µM", "value": -4.72, "unit": "%"}]}
{"compound": "CNc1cc2c(nn1)CCN(C(=O)C1CCCc3ccccc31)C2", "note": "(stereo unspecified)", "values": [{"measurement": "cytotoxicity at 10 µM", "value": -17.2, "unit": "%"}]}
{"compound": "Cc1cc(CNC(=O)N2CCCN(Cc3ccccc3)CC2)no1", "values": [{"measurement": "cytotoxicity at 10 µM", "value": -8.26, "unit": "%"}]}
{"compound": "COc1ccccc1OCC(=O)NS(=O)(=O)c1ccc(Br)s1", "values": [{"measurement": "cytotoxicity at 10 µM", "value": -8.72, "unit": "%"}]}
{"compound": "CN(C)C(=O)[C@]12CCCN(CC3CC3)C[C@H]1CN(c1ccccn1)C2", "values": [{"measurement": "cytotoxicity at 10 µM", "value": 3.68, "unit": "%"}]}
{"compound": "CN(Cc1ccco1)[C@@H]1CN(Cc2ccccn2)C[C@@H]2CCCO[C@@H]21", "values": [{"measurement": "cytotoxicity at 10 µM", "value": 0.34, "unit": "%"}]}
{"compound": "CN(C)C(=O)COC[C@@H]1CC[C@H]2[C@H](CCN2c2ncccn2)O1", "values": [{"measurement": "cytotoxicity at 10 µM", "value": 15.6, "unit": "%"}]}
{"compound": "Cn1cc(CN2C[C@@H]3COC[C@H](C(=O)Nc4cccnc4)[C@@H]3C2)cn1", "values": [{"measurement": "cytotoxicity at 10 µM", "value": 9.34, "unit": "%"}]}
{"compound": "O=C(NCc1cncc2c1CCN(C1CCOC1)C2)c1ccco1", "note": "(stereo unspecified)", "values": [{"measurement": "cytotoxicity at 10 µM", "value": 0.797, "unit": "%"}]}
{"compound": "Cc1cnc2n1CCN(C)C21CCN(C(=O)CC(C)C)CC1", "values": [{"measurement": "cytotoxicity at 10 µM", "value": -5.85, "unit": "%"}]}
{"compound": "O=C(N1CCOCC1)N1CCc2ncnc(Oc3cccnc3)c2CC1", "values": [{"measurement": "cytotoxicity at 10 µM", "value": -0.82, "unit": "%"}]}
{"compound": "CCN(C)C1COC2(CCN(C(=O)c3cccc(Cl)c3)CC2)C1", "note": "(stereo unspecified)", "values": [{"measurement": "cytotoxicity at 10 µM", "value": -5.66, "unit": "%"}]}
{"compound": "Cn1cccc1C(=O)N[C@@H]1CN(CC2CC2)[C@@H]2COC[C@@H]21", "values": [{"measurement": "cytotoxicity at 10 µM", "value": 1.66, "unit": "%"}]}
{"compound": "CSc1ncccc1C(=O)N1C[C@@H]2CC[C@H]1CN(c1cnccn1)C2", "values": [{"measurement": "cytotoxicity at 10 µM", "value": -2.72, "unit": "%"}]}
{"compound": "Cc1nonc1CC(=O)N1C[C@H]2CC[C@@H](C1)N(Cc1ccccc1)C2=O", "values": [{"measurement": "cytotoxicity at 10 µM", "value": -11.6, "unit": "%"}]}
{"compound": "Cc1nc(=O)c(CC(=O)N2C[C@@H]3CC[C@H]2CN(C(=O)N(C)C)C3)c(C)[nH]1", "values": [{"measurement": "cytotoxicity at 10 µM", "value": 7.6, "unit": "%"}]}
{"compound": "Cc1ccc(-n2cc3[nH]c(=O)n(C(C)C)n3c2=O)cc1", "values": [{"measurement": "cytotoxicity at 10 µM", "value": -8.9, "unit": "%"}]}
